Source: ChEMBL document CHEMBL4715743, “Synthesis and biological evaluation of indole-2-carboxamides bearing photoactivatable functionalities as novel allosteric modulators for the cannabinoid CB1 receptor” (Eur J Med Chem, 2016)

How the values were obtained:
[1] = biological target: Cannabinoid receptor 1 (Homo sapiens) (UniProt P21554); experiment: Negative allosteric modulator activity at CB1 receptor (unknown origin) expressed in HEK293 cell membrane assessed as equilibrium dissociation constant using [3H]-CP55940 as radiolabelled orthosteric agonist incubated for 60 mins by liquid scintillation counting analysis; assay type: cell membranes; details: filed as negative allosteric modulator
In short: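 HEK293 cells transiently transfected with CB1 (calcium phosphate), harvested at 24 h; membranes from nitrogen cavitation and 100,000 g pellet, kept in TME buffer (pH 7.4) with 7% sucrose. 4 µg membrane incubated 60 min with [3H]CP55940 at about its Kd in TME plus 0.1% fatty acid-free BSA. Nonspecific binding taken with 1 µM unlabeled CP55,940; filtration on GF/C. At least three experiments, each in duplicate.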

[2] = biological target: Cannabinoid receptor 1 (Homo sapiens) (UniProt P21554); experiment: (§1) Negative allosteric modulator activity at CB1 receptor (unknown origin) expressed in HEK293 cell membrane assessed as reduction in CP55,940-induced [35S]GTPgammaS binding at 10 uM incubated for 60 mins by liquid scintillation counting analysis; assay type: functional, cell membranes; details: filed as negative allosteric modulator
[3] = biological target: Cannabinoid receptor 1 (Homo sapiens) (UniProt P21554); experiment: Negative allosteric modulator activity at CB1 receptor (unknown origin) expressed in HEK293 cell membrane assessed as reduction in CP55,940-induced [35S]GTPgammaS binding incubated for 60 mins by liquid scintillation counting analysis; assay type: functional, cell membranes; details: filed as negative allosteric modulator, dose 3.2-10 µM
[4] = biological target: Cannabinoid receptor 1 (Homo sapiens) (UniProt P21554); experiment: as §1, with “binding by measuring Emax of CP55,940” for “binding”, “3.2” for “10”, “analysis (reference value: 68.9 +/-1.7 fmol/mg)” for “analysis”; assay type: functional, cell membranes; details: filed as negative allosteric modulator

Cannabinoid receptor 1 (Homo sapiens), sequence (P21554 whole entry): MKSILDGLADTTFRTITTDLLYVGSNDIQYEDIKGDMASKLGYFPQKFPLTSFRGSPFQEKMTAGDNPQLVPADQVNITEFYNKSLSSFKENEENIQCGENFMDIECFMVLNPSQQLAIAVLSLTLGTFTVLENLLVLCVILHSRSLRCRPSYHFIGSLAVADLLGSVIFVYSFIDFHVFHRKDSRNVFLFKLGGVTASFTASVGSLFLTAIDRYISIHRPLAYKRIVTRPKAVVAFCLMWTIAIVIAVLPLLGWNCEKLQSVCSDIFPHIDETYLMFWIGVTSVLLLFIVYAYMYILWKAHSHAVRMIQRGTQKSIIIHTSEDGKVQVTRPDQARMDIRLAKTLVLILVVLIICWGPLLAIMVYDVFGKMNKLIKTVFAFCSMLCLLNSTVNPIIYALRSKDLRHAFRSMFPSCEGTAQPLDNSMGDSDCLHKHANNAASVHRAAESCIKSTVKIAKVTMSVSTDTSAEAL

Kb [1] [nM] | inhibition [2] [%] | inhibition [3] | Emax [4] [fmol/mg] | SMILES
784 |  |  |  | [N-]=[N+]=NCc1c(C(=O)NCCc2ccc(N3CCCCC3)cc2)[nH]c2ccc(Cl)cc12
314 | 100 | Dose-dependent effect | 34.1 | CCCCCCc1c(C(=O)NCCc2ccc(N=[N+]=[N-])cc2)[nH]c2ccc(Cl)cc12
3280 |  |  |  | CCCCCCc1c(C(=O)NCCc2ccc(C3(C(F)(F)F)N=N3)cc2)[nH]c2ccc(Cl)cc12
6310 |  |  |  | [N-]=[N+]=NCc1c(C(=O)NCCc2ccc(C(=O)c3ccccc3)cc2)[nH]c2ccc(Cl)cc12
254 | 100 | Dose-dependent effect | 41.3 | CCc1c(C(=O)NCCc2ccc(C(=O)c3ccccc3)cc2)[nH]c2ccc(Cl)cc12
200 | 100 | Dose-dependent effect | 31.1 | CN(C)c1ccc(CCNC(=O)c2[nH]c3ccc(Cl)cc3c2CN=[N+]=[N-])cc1
559 | 100 | Dose-dependent effect | 27 | CCCCCc1c(C(=O)NCCc2ccc(C(=O)c3ccccc3)cc2)[nH]c2ccc(Cl)cc12
